Measurements as given in ChEMBL document CHEMBL3045677, “Sulfonamide-1,2,4-thiadiazole derivatives as antifungal and antibacterial agents: synthesis, biological evaluation, lipophilicity, and conformational studies” (2010).
Values after ≈ are worked out from the molar mass of the structure shown.

Columns and labels:
Aspergillus niger = assay: Antifungal activity against Aspergillus niger ATCC 6275 at 28 degC measured after 72 hr by microdilution method; format: functional; settings: ATCC 6275, 72 h
In short: (§1)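 Fungi were kept on malt agar at 4 °C. Spores were washed off with sterile 0.85% saline containing 0.1% Tween 80 and adjusted to about 1.0×10⁵ per well. Compounds were dissolved in DMSO (1 mg/ml stock) and serially diluted in malt broth with inoculum in 96-well plates, 72 h at 28 °C, for MIC. MFC came from subculture into fresh broth for a further 72 h at 28 °C.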

Bacillus cereus [1] = assay: Antibacterial activity against clinical isolate Bacillus cereus at […] degC measured after 24 hr by microdilution method; format: functional
In short: (§2)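 Bacteria suspended in sterile saline at 1.0×10⁵ CFU/ml and added at 1.0×10⁴ CFU per well to LB broth with compound (1 mg/ml) in 96-well plates. Incubated 24 h at […] °C. MIC was the lowest concentration without visible growth under a binocular microscope. OD 655 nm was read against a blank and a positive control.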

Listeria monocytogenes [2] = assay: Antibacterial activity against Listeria monocytogenes NCTC 7973 at […] degC measured after 24 hr by microdilution method; format: functional; settings: NCTC 7973, 24 h; in short: as §2
Escherichia coli [3] = assay: Antibacterial activity against Escherichia coli ATCC 35210 at […] degC measured after 72 hr by microdilution method; format: functional; settings: ATCC 35210, 72 h
In short: (§3)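 Bactericidal endpoint: after the 24 h broth microdilution (1.0×10⁴ CFU per well, LB broth, […] °C), wells were serially subcultured into plates of fresh broth and incubated a further 72 h. MBC was the lowest concentration with no visible growth, taken as 99.5% killing of the original inoculum.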

Pseudomonas aeruginosa [4] = assay: Antibacterial activity against Pseudomonas aeruginosa ATCC 27853 at […] degC measured after 72 hr by microdilution method; format: functional; settings: ATCC 27853, 72 h; in short: as §3
Staphylococcus aureus [5] = assay: Antibacterial activity against Staphylococcus aureus ATCC 6538 at […] degC measured after 72 hr by microdilution method; format: functional; settings: ATCC 6538, 72 h; in short: as §3
Micrococcus flavus [6] = assay: Antibacterial activity against Micrococcus flavus ATCC 10240 at […] degC measured after 72 hr by microdilution method; format: functional; settings: ATCC 10240, 72 h; in short: as §3
Aspergillus fumigatus = assay: Antifungal activity against plant isolate Aspergillus fumigatus at 28 degC measured after 72 hr by microdilution method; format: functional; in short: as §1
Bacillus cereus [7] = assay: Antibacterial activity against clinical isolate Bacillus cereus at […] degC measured after 72 hr by microdilution method; format: functional; in short: as §3
Pseudomonas aeruginosa [8] = assay: Antibacterial activity against Pseudomonas aeruginosa ATCC 27853 at […] degC measured after 24 hr by microdilution method; format: functional; settings: ATCC 27853, 24 h; in short: as §2
Fulvia fulva = assay: Antifungal activity against Passalora fulva TK5318 at 28 degC measured after 72 hr by microdilution method; format: functional; settings: TK5318, 72 h; in short: as §1
Talaromyces funiculosus = assay: Antifungal activity against Talaromyces funiculosus ATCC 36839 at 28 degC measured after 72 hr by microdilution method; format: functional; settings: ATCC 36839, 72 h; in short: as §1
Proteus mirabilis [9] = assay: Antibacterial activity against Proteus mirabilis at […] degC measured after 24 hr by microdilution method; format: functional; in short: as §2
Salmonella typhimurium [10] = assay: Antibacterial activity against Salmonella enterica subsp. enterica serovar TyphimuriumATCC 13311 at […] degC measured after 72 hr by microdilution method; format: functional, Salmonella enterica subsp. enterica serovar Typhimurium; settings: ATCC 13311, 72 h; in short: as §3
Aspergillus versicolor = assay: Antifungal activity against Aspergillus versicolor ATCC 11730 at 28 degC measured after 72 hr by microdilution method; format: functional; settings: ATCC 11730, 72 h; in short: as §1
Salmonella typhimurium [11] = assay: Antibacterial activity against Salmonella enterica subsp. enterica serovar Typhimurium ATCC 13311 at […] degC measured after 24 hr by microdilution method; format: functional; settings: ATCC 13311, 24 h; in short: as §2
Trichoderma viride = assay: Antifungal activity against Hypocrea rufa IAM 5061 at 28 degC measured after 72 hr by microdilution method; format: functional; settings: IAM 5061, 72 h; in short: as §1
Escherichia coli [12] = assay: Antibacterial activity against Escherichia coli ATCC 35210 at […] degC measured after 24 hr by microdilution method; format: functional; settings: ATCC 35210, 24 h; in short: as §2
Listeria monocytogenes [13] = assay: Antibacterial activity against Listeria monocytogenes NCTC 7973 at […] degC measured after 72 hr by microdilution method; format: functional; settings: NCTC 7973, 72 h; in short: as §3
Staphylococcus aureus [14] = assay: Antibacterial activity against Staphylococcus aureus ATCC 6538 at […] degC measured after 24 hr by microdilution method; format: functional; settings: ATCC 6538, 24 h; in short: as §2
Proteus mirabilis [15] = assay: Antibacterial activity against Proteus mirabilis at […] degC measured after 72 hr by microdilution method; format: functional; in short: as §3
Aspergillus flavus = assay: Antifungal activity against Aspergillus flavus ATCC 9643 at 28 degC measured after 72 hr by microdilution method; format: functional; settings: ATCC 9643, 72 h; in short: as §1
Penicillium ochrochloron = assay: Antifungal activity against Penicillium ochrochloron ATCC 9112 at 28 degC measured after 72 hr by microdilution method; format: functional; settings: ATCC 9112, 72 h; in short: as §1
Micrococcus flavus [16] = assay: Antibacterial activity against Micrococcus flavus ATCC 10240 at […] degC measured after 24 hr by microdilution method; format: functional; settings: ATCC 10240, 24 h; in short: as §2

| Structure (SMILES) | MFC (Aspergillus niger) | MIC (Aspergillus niger) | MFC (Aspergillus fumigatus) | MIC (Aspergillus fumigatus) | MFC (Fulvia fulva) | MIC (Fulvia fulva) | MFC (Talaromyces funiculosus) | MIC (Talaromyces funiculosus) | MFC (Aspergillus versicolor) | MIC (Aspergillus versicolor) | MFC (Trichoderma viride) | MIC (Trichoderma viride) | MFC (Aspergillus flavus) | MIC (Aspergillus flavus) | MFC (Penicillium ochrochloron) | MIC (Penicillium ochrochloron) | also measured |
| --- | --- | --- | --- | --- | --- | --- | --- | --- | --- | --- | --- | --- | --- | --- | --- | --- | --- |
| COc1cc(Cc2nnc(Nc3ccc([N+](=O)[O-])cc3)s2)c(S(=O)(=O)N2CCCCC2)cc1OC | 38.6 µM (≈ 20.1 µg/mL) | 19.3 µM (≈ 10 µg/mL) | 38.6 µM (≈ 20.1 µg/mL) | 19.3 µM (≈ 10 µg/mL) | 19.3 µM (≈ 10 µg/mL) | 9.7 µM (≈ 5.04 µg/mL) | 38.6 µM (≈ 20.1 µg/mL) | 19.3 µM (≈ 10 µg/mL) | 38.6 µM (≈ 20.1 µg/mL) | 19.3 µM (≈ 10 µg/mL) | 19.3 µM (≈ 10 µg/mL) | 9.7 µM (≈ 5.04 µg/mL) | 38.6 µM (≈ 20.1 µg/mL) | 19.3 µM (≈ 10 µg/mL) | 38.6 µM (≈ 20.1 µg/mL) | 19.3 µM (≈ 10 µg/mL) | MIC (Bacillus cereus [1]): 19.3 µM (≈ 10 µg/mL); MIC (Listeria monocytogenes [2]): 19.3 µM (≈ 10 µg/mL); MBC (Escherichia coli [3]): 38.6 µM (≈ 20.1 µg/mL); MBC (Pseudomonas aeruginosa [4]): 19.3 µM (≈ 10 µg/mL); MBC (Staphylococcus aureus [5]): 77.2 µM (≈ 40.1 µg/mL); MBC (Micrococcus flavus [6]): 38.6 µM (≈ 20.1 µg/mL); MBC (Bacillus cereus [7]): 38.6 µM (≈ 20.1 µg/mL); MIC (Pseudomonas aeruginosa [8]): 9.7 µM (≈ 5.04 µg/mL); MIC (Proteus mirabilis [9]): 38.6 µM (≈ 20.1 µg/mL); MBC (Salmonella typhimurium [10]): 19.3 µM (≈ 10 µg/mL); MIC (Salmonella typhimurium [11]): 9.7 µM (≈ 5.04 µg/mL); MIC (Escherichia coli [12]): 19.3 µM (≈ 10 µg/mL); MBC (Listeria monocytogenes [13]): 77.2 µM (≈ 40.1 µg/mL); MIC (Staphylococcus aureus [14]): 38.6 µM (≈ 20.1 µg/mL); MBC (Proteus mirabilis [15]): 77.2 µM (≈ 40.1 µg/mL); MIC (Micrococcus flavus [16]): 19.3 µM (≈ 10 µg/mL) |
| c1ccc(-c2ccc(C(c3ccccc3)n3ccnc3)cc2)cc1 (stereo not drawn) [BIFONAZOLE] | 640 µM (≈ 199 µg/mL) | 480 µM (≈ 149 µg/mL) | 640 µM (≈ 199 µg/mL) | 480 µM (≈ 149 µg/mL) | 640 µM (≈ 199 µg/mL) | 320 µM (≈ 99.3 µg/mL) | 800 µM (≈ 248 µg/mL) | 640 µM (≈ 199 µg/mL) | 640 µM (≈ 199 µg/mL) | 320 µM (≈ 99.3 µg/mL) | 800 µM (≈ 248 µg/mL) | 640 µM (≈ 199 µg/mL) | 640 µM (≈ 199 µg/mL) | 480 µM (≈ 149 µg/mL) | 640 µM (≈ 199 µg/mL) | 480 µM (≈ 149 µg/mL) |  |
